Lipid droplet: modulators of hepatic lipid droplet formation; AID 1656; inhibition, % at 6.5 µM; AML12 mouse hepatocytes, oleate lipid droplets, BODIPY imaging; 240,000 tested, 0.4% active;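 active = lipid droplet intensity inhibited by at least 50%, with more than 500 cells counted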
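Assay system: AML12 mouse liver cells | Compound: 6.5 µM single-point dosing | Schedule: Overnight exposure | Technique: Fluorescence imaging, 20x objective, two fields per well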
GRK2 aptamer HTS: inhibitors of human GRK2 displacing RNA aptamer. 330,000 tested, 0.59% active. bead flow cytometry, FAM-aptamer displacement from GRK2. inhibition of aptamer binding, % at 10 µM. P25098;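 active = inhibition of aptamer binding above 40%, roughly 3 SD of noise, on plates passing a quality check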;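 note: median bead fluorescence of bound FAM aptamer so fluorescent compounds give negative values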
Target sequence (P25098 whole entry, looked up): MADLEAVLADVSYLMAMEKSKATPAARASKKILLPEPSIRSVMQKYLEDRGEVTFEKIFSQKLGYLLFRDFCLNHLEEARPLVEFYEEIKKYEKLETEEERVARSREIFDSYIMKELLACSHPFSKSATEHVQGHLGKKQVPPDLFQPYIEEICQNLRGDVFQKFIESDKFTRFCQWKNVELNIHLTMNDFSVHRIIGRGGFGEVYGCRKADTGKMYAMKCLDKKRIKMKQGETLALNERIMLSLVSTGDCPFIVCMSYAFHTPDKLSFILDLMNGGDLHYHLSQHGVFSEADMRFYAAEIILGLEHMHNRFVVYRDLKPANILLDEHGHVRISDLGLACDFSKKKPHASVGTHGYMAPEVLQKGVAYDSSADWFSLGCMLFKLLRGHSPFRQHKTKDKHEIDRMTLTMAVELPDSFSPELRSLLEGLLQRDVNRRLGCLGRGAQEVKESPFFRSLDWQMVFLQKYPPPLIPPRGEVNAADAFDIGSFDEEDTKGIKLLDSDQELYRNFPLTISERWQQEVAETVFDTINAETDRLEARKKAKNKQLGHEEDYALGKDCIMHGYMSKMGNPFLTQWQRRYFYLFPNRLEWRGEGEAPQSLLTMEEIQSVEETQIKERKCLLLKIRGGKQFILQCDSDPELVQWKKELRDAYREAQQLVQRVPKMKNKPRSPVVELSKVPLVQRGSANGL
VLA-4 inh: inhibition in a human VLA-4 binding assay | VLA-4 expressing cells, ligand binding flow cytometry | inhibition, % (about 7 µM as worked out from the volumes in the protocol) | 330,000 tested, 0.2% active | AID 2557; in the data active = inhibition above about 50%
JMJD2C inh: inhibitors of human GASC-1 (JMJD2C) demethylase; Q9H3R0; GST-JMJD2C(1-420) H3K9me3 demethylation, DELFIA europium; inhibition, % at 2.35 µM; 330,000 tested, 0.069% active;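 active = more than half of a compound's replicate wells show inhibition beyond 50%, single wells judged on their own value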;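 note: signal counts dimethyl H3K9 product captured on neutravidin plate; 0% = median of DMSO wells and 100% = 0.3 times that DMSO median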
proCasp7 act: counter-screen for procaspase-3 activators: activators of human procaspase-7; 330,000 tested, 0.093% active; activation, % at 8.5 µM; P55210; AID 463210; recombinant procaspase-7, Ac-DEVD-pNA absorbance 405 nm; D23A/D198A/D206A triple mutant, cannot self-cleave; scale: DMSO 0, 5 µM enzyme 100;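 active = percent activation above the screen-wide mean plus 3 SD, cut at about 25% in these data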
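Detection: p-Nitroaniline absorbance at 405 nm, read at 0 and 120 min; system: Uncleavable procaspase-7 mutant enzyme; evaluation: % activation from two-timepoint absorbance difference, scaled to controls; times: 1 h enzyme–compound preincubation and 2 h substrate reaction, both 25 °C; buffer or medium: Zinc-free HEPES pH 7.4 with 300 mM NaCl, 0.01% Triton X-100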
procasp3 activ: activates human procaspase-3 | P42574 | recombinant procaspase-3 D3A, Ac-DEVD-pNA absorbance 405 nm | activation, % at 8.5 µM | 330,000 tested, 0.11% active;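 active = activation above the mean of all tested compounds plus 3 SD, cut at about 21% in these data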;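 note: 0% = DMSO alone and 100% = DMSO wells spiked with extra 5 µM PC-3 D3A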
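Test system: Procaspase-3 D3A mutant, all three cleavage aspartates alanine | Dosing: Single dose, 8.5 µM nominal compound, 0.8% DMSO | Schedule: 1 h preincubation, 2 h reaction | Technique: 405 nm absorbance of p-nitroaniline, reads at 0 and 120 min | Repeats: One well per compound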
Hep lipid conf: hepatic lipid droplet formation inhibition, confirmed; shares compounds with Lipid droplet; AML12 mouse hepatocytes, BODIPY lipid droplet imaging; droplets induced with 100 µM oleic acid; inhibition, % at 5.2 µM; 870 tested, 65% active; AID 463183;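 active = inhibition of lipid droplet metric at least 50%, with more than 300 cells in each of four replicates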;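 note: plate controls were DMSO with oleic acid for no effect and 5 µM Triacsin-C for full effect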
AML12 cytotox: AML12 hepatocyte cytotoxicity (counter-screen); 870 tested, 3% active; AML12 mouse hepatocytes, DAPI nuclear morphology cytotoxicity imaging; stronger effect = higher value; cells fed 100 µM oleate overnight; z-score at 5 µM; AID 463200; shares compounds with Lipid droplet; in the data active = z-score above about 6.3;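 note: compound exposure lasted overnight at 37 °C before fixation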
AML12 tox ATP: AML12 hepatocyte cytotoxicity, confirmed; shares compounds with Lipid droplet; AML12 mouse hepatocyte viability, ATP luminescence; cells loaded with 100 µM oleic acid; cytotoxicity, % at 50 µM; 530 tested, under 10 active; AID 463219;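 active = cytotoxicity above 50% in each of four replicates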;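 note: compound exposure lasted overnight at 37 °C before the ATP read; 0% = DMSO-treated cells and 100% = wells with no cells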
Starred values were filed as active, the others as inactive; . = not tested or not shown. Most compounds without a hit are left out; they make up all but 1.3% or so of the library.

SMILES	Lipid droplet	GRK2 aptamer HTS	VLA-4 inh	JMJD2C inh	proCasp7 act	procasp3 activ	Hep lipid conf	AML12 cytotox	AML12 tox ATP
O=C(Nc1ccc(S(=O)(=O)Nc2nccs2)cc1)c1cc(-c2ccccn2)nc2ccccc12	7.2	1.0	-0.1	5.7	6.3	-8.3	.	.	.
O=C(Nc1ccc([N+](=O)[O-])cn1)c1cc(-c2cccc(Cl)c2)nc2ccccc12	67.8*	0.0	0.1	-6.4	7.2	6.9	37.6	0.222	.
CC(=O)Nc1ccc2nc(NC(=O)c3ccc([N+](=O)[O-])s3)sc2c1	-14.1	87.0*	-2.5	11.0	-3.6	6.2	.	.	.
COc1cc2c(cc1NC(=S)NC(=O)c1c(OC)cccc1OC)oc1ccccc12	105.2*	3.0	8.9	-1.5	-3.3	-7.6	106.0*	0.452	17.6
COc1ccccc1NC(=O)Nc1ccc(C(=O)N2CCCCC2)cc1	2.5	0.0	0.7	14.5	10.5	5.8	.	.	.
CCc1nonc1NC(=O)COc1ccc(Cl)c(C)c1	-8.5	6.0	17.3	-6.2	-6.2	4.7	.	.	.
CS(=O)(=O)N(CC(=O)Nc1cccc(Br)c1)Cc1ccccc1	51.5*	0.0	-0.6	3.3	.	.	84.2*	-0.587	25.1
C=CCn1c(-c2ccccc2)c[nH]c1=S	15.3	0.0	12.8	5.3	-14.3	-17.4	.	.	.
Cc1nn(Cc2ccc(F)cc2)c(C)c1NC(=O)C1c2ccccc2Oc2ccccc21	61.7*	0.0	3.4	13.4	-2.2	0.3	92.0*	-0.103	-1.4
CCOc1ccc(CCNC(=O)c2cccs2)cc1OCC	75.6*	3.0	34.0	-1.0	5.7	2.9	99.5*	-0.446	8.3
C=C(C)C1CC=C(C)/C(=N/Nc2ccccc2[N+](=O)[O-])C1 (stereo unspecified)	78.2*	1.0	19.0	4.7	-2.9	-1.9	114.7*	-0.403	2.5
CN(Cc1cnccn1)Cc1c(C(=O)N2CCc3ccccc3C2)nc2ccc(Cl)cn12	-4.3	0.0	-3.0	-6.7	-0.8	5.9	.	.	.
COc1ccc(CNN2CCCCC2C(=O)Nc2ccc(OC)c(OCC(C)C)c2)cc1OC (stereo unspecified)	-1.0	0.0	-17.4	-1.9	1.7	0.3	.	.	.
CCCCN(CCCNC(=O)CN1C(=O)COc2ccccc21)c1ccccc1	52.8*	3.0	21.2	0.2	2.9	-1.8	102.6*	-0.382	4.1
O=C(CCNC(=O)C1CCN(S(=O)(=O)c2ccccc2)CC1)NCCc1cccc(F)c1	54.3*	11.0	0.7	3.5	2.4	10.9	27.3	-0.145	.
COc1ccc(Nc2nnc(SC(C(=O)Nc3cc(C)ccc3C)c3ccccc3)s2)cc1 (stereo unspecified)	0.8	5.0	9.8	-20.4	8.7	7.3	.	.	.
COC(=O)C1=C(CS(=O)(=O)c2ccccc2)NC(=O)NC1c1ccc(OC)c(OC)c1 (stereo unspecified)	-7.3	0.0	1.4	2.4	-3.7	2.6	.	.	.
COc1ccc(-c2nc(CS(=O)CC(=O)NCc3ccc4c(c3)OCO4)c(C)o2)cc1OC (stereo unspecified)	-10.6	1.0	-2.0	-1.1	-3.3	4.0	.	.	.
Cc1ccc(NC(=O)C2CCCN(S(=O)(=O)c3c(C)noc3/C=C/N(C)C)C2)cc1F (stereo unspecified)	56.9*	0.0	8.5	.	-0.9	-3.7	76.8*	-0.685	8.1
CCOc1ccc(CCNC(=O)CN2CCN(Cc3ccc(F)cc3)C2=O)cc1OCC	68.7*	0.0	2.6	0.7	8.3	-0.8	103.9*	-0.21	12.9
CCCCCCn1c(N2CCN(c3ccccc3)CC2)nc2c1c(=O)[nH]c(=O)n2C	57.7*	0.0	8.0	-5.3	3.5	-2.2	93.1*	-1.25	-11.5
Cn1c(=O)c(=O)n(C)c2cc(N3CCCC3)c(NS(=O)(=O)c3ccc(Cl)cc3)cc21	50.1*	4.0	6.9	15.5	-3.1	-1.9	8.0	-0.613	.
CCCCN(C(=O)CSc1nnc(-c2ccc(OC)cc2)n1C(C)C)c1c(N)n(Cc2ccccc2)c(=O)[nH]c1=O	3.5	0.0	0.0	0.1	-4.6	-5.5	.	.	.
CCCNC(=S)NC1CC2CCCC(C1)N2Cc1ccc(F)cc1 (stereo unspecified)	0.9	0.0	22.8	-11.7	-1.8	-0.5	.	.	.
CCCCn1c(=O)[nH]c(=O)c2c1nc(-c1ccc(-c3ccccc3)cc1)n2C	63.5*	3.0	0.3	12.0	7.9	3.5	70.3*	-0.689	-4.7
SMILES	Lipid droplet	GRK2 aptamer HTS	VLA-4 inh	JMJD2C inh	proCasp7 act	procasp3 activ	Hep lipid conf	AML12 cytotox	AML12 tox ATP
CCCCCCCCn1c(N2CCN(c3cccc(Cl)c3)CC2)nc2c1c(=O)[nH]c(=O)n2C	83.2*	35.0	-19.1	-4.6	-3.7	6.7	98.5*	-1.13	16.3
COc1cccc(-c2cc(C(=O)Nc3ccc([N+](=O)[O-])cn3)c3ccccc3n2)c1	57.2*	20.0	23.6	2.8	-8.9	-3.6	74.6*	-0.595	11.7
CC(NC(=O)c1cc2ccccc2oc1=O)c1ccc(O)cc1 (stereo unspecified)	4.8	0.0	-17.8	-1.6	-0.6	-1.6	.	.	.
CCOC(=O)C1CCC(CN(Cc2ccccc2)S(=O)(=O)c2ccc([N+](=O)[O-])cc2)CC1 (stereo unspecified)	59.4*	4.0	3.1	1.6	-1.8	-5.5	81.5*	-0.462	6.5
COc1ccc(C2NC(=O)NC(C)=C2C(=O)OC2CCC(C)CC2)cc1 (stereo unspecified)	-0.8	2.0	-1.0	6.4	.	.	.	.	.
CC1CN(C(=O)COC(=O)COc2ccc(C#N)cc2)CC(C)O1 (stereo unspecified)	.	0.0	-9.1	4.1	-2.6	17.1	.	.	.
O=C(CCCN1C(=O)/C(=C\c2cccs2)SC1=S)Nc1ccc(O)cc1C(=O)O	1.1	0.0	10.6	-6.9	-12.2	-14.8	.	.	.
COc1ccccc1NC(=O)COC(=O)c1[nH]c(=O)[nH]c(=O)c1N	.	0.0	13.4	53.2*	-19.4	-8.4	.	.	.
Cc1cc(NC(=O)CSCC(=O)Nc2nc3c(C)cccc3s2)no1	.	0.0	14.0	-6.2	-1.2	0.4	.	.	.
CCOc1ccc(CCNC(=O)CCNC(=O)c2ccccc2Cl)cc1OCC	67.7*	0.0	6.5	-24.9	11.4	2.0	88.0*	0.706	12.8
COc1ccc(-c2csc(NC(=O)c3ccc(OCC(=O)N4CCOCC4)c(OC)c3)n2)cc1OC	70.8*	1.0	-6.6	0.4	-2.9	-0.6	95.7*	0.431	24.6
